The whole screen tested about 1,300 compounds, of which about 65 (5%) were called active. The sample holds actives, similar compounds and a random draw of the others, so the mix is not that of the screen. Entries with a potency or affinity are not part of this list. Values without a mark were called inactive.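 The calls were made as follows: active = growth inhibition reaching a set limit at one or more tested doses; inactive = the rest.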

Here are results for five compounds from PubChem BioAssay AID638 (SRMLSC, 2007).

This test can be described thus: wild-type E. coli BW25113 antibacterial activity – OD615, dose response (AID 638). To be noted: at 100 µM (top of the series). In outline: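 Assay system: E. coli BW25113 wild type. Doses: compound concentration series. Timing: 20 h compound exposure, 37 °C. Technique: OD615 absorbance. Medium: LB broth containing kanamycin at 50 µg/mL. Benchmarks: chloramphenicol at 30 µM final as inhibition control. Measure: IC50 from 4-parameter logistic, bounds fixed 0–100%.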
Regarding `Clc1ccc(COC(Cn2ccnc2)c2ccc(Cl)cc2Cl)cc1` (stereo not given), the growth inhibition was 4.14%.

For `Clc1ccc(COC(Cn2ccnc2)c2ccc(Cl)cc2Cl)c(Cl)c1` (stereo not given), the growth inhibition was 10.9% (active).

On to `Cc1nn(-c2ccccc2)c(Cl)c1C1C(C#N)=C(N)Oc2c1c(=O)oc1ccccc21` (stereo not given), for which the growth inhibition was 3.35%.

As for `CN(C)C1(c2nnnn2CCOC(=O)Nc2ccc(Cl)cc2)CCCCC1`, the growth inhibition was 4.48%.

`CCC(=Nc1ccc(OC)cc1OC)c1c(O)n(C2CCCCC2)c(=O)[nH]c1=O`: the growth inhibition was -2.11%.
